UPR CHOP act – activators of apoptotic arm of unfolded protein response (CHOP) | activation, % at 10 µM | CHO-CHOP luciferase reporter, UPR activation, luminescence; percent of tunicamycin response over DMSO baseline | 330,000 tested, 0.34% active | AID 449763;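 active means at 10 µM dose, activation of 40% or more, normalized to positive control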;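 further: 100% = tunicamycin at 10 µg/mL and 0% = DMSO alone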
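System: CHO-CHOP luciferase reporter cell line | Buffer or medium: F12 medium containing 10% fetal bovine serum | Doses: One dose, 10 µM in 0.5% DMSO | Times: 6 h compound exposure at 37 °C after overnight seeding | Signal: Luciferase luminescence | Read-out: % activation vs tunicamycin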
CHOP inh – blocks CHOP induction under ER stress; inhibition, % at 10 µM; 220,000 tested, 3.8% active; AID 2732; CHO-K1 CHOP-promoter luciferase, tunicamycin-induced, 15-18 h;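 active means compounds that reduced the stress-induced luciferase reporter signal by more than about 70% of percent inhibition, limit read from the data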;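 further: 0% = tunicamycin plus vehicle and 100% = wells without tunicamycin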
TLR9-MyD88 inh – inhibitors of human TLR9-MyD88 binding | 340,000 tested, 0.21% active | AID 504734 | inhibition, % at 4.98 µM | CHO BLA complementation TLR9-MyD88, CCF4 FRET ratio | Q9NR96+Q99836;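 active means inhibition above the mean over all tested compounds plus 3 SD, cut at about 21% in these data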;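 further: 0% = DMSO only wells and 100% = clavulanate BLA inhibitor control wells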
TLR4-MyD88 BLA – inhibitors of human TLR4-MyD88 binding; O00206+Q99836; HeLa CL3-4 TLR4/MyD88 BLA complementation, FRET ratio; inhibition, % at 8.4 µM; 200,000 tested, 0.18% active; AID 861; in the data active means inhibition above about 25%;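 further: 0% = vehicle and 100% = reference inhibitor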
Target sequence (O00206 whole entry, looked up): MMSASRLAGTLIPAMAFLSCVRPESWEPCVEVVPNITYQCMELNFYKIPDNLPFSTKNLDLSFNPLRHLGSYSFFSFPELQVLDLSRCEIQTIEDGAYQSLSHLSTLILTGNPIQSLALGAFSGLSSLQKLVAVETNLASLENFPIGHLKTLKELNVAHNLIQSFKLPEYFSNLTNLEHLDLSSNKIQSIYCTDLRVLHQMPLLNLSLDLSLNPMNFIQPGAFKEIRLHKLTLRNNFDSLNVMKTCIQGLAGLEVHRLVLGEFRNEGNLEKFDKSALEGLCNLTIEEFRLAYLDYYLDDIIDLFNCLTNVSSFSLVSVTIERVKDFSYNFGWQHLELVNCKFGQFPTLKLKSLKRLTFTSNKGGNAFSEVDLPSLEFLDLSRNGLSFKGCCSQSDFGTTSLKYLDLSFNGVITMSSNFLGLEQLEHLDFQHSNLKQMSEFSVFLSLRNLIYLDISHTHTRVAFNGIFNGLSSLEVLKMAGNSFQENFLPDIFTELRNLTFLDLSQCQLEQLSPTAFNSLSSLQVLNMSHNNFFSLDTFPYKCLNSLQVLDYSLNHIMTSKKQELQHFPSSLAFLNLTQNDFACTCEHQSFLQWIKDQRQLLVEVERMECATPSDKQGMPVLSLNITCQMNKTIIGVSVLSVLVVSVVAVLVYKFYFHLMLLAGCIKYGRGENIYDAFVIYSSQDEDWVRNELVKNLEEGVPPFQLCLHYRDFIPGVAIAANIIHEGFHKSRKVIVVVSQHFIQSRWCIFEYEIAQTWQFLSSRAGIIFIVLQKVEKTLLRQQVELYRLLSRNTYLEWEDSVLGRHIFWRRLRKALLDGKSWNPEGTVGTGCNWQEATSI
Target sequence (Q99836 whole entry, looked up): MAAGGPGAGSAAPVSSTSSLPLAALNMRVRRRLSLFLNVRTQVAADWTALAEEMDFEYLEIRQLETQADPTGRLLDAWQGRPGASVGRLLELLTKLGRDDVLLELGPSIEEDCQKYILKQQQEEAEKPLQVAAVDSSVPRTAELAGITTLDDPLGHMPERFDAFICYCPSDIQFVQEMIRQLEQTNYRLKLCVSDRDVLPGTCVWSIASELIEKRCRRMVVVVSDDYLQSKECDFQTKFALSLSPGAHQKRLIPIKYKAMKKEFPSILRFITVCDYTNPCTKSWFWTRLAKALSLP
XBP1 UPR activ – adaptive UPR (XBP1) activation | CHO-XBP1 luciferase reporter, IRE1-XBP1 UPR activation, luminescence; percent of tunicamycin response, DMSO as zero | activation, % at 20 µM | 330,000 tested, 0.33% active;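 active means versus positive control, 20 µM dose yields 30% or more activation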;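 further: 100% = tunicamycin at 10 µg/mL and 0% = DMSO only wells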
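Material: CHO-XBP1 cells stably carrying IRE1-XBP1-driven luciferase reporter / Amount: 1000 cells per well / Compound: 20 µM, 1% DMSO / Times: 6 h treatment, 37 °C / Detection: luciferase luminescence / Measure: % activation of reporter signal versus tunicamycin and DMSO controls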
NOD2-RIPK2 inh – NOD2-RIPK2 protein interaction inhibition | 360,000 tested, 0.38% active | inhibition, % at 4.98 µM | CHO BLA complementation NOD2-RIPK2, CCF4 ratio | O43353; in the data active means inhibition above about 21%;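 further: 0% = vehicle only and 100% = reference blocker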
TLR9-MyD88 cf – confirmation of human TLR9-MyD88 binding inhibitors. shares compounds with TLR9-MyD88 inh. CHO TLR9/MyD88 BLA complementation, CCF4 FRET ratio. inhibition, % at 4.98 µM. 680 tested, 51% active;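 active means mean inhibition across three repeats above about 21% taken from the earlier screen, limit read from the data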;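 further: blue over green emission ratio reports constitutive TLR9 MyD88 association via BLA complementation; 0% = DMSO vehicle wells and 100% = clavulanate BLA inhibitor wells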
BLA counter-1 – counter-screen for TLR9-MyD88 inhibitors: non-selective beta-lactamase inhibitors. shares compounds with TLR9-MyD88 inh. CHO-BLA cells, CCF4 FRET ratio, BLA reporter. 680 tested, 7% active. inhibition, % at 4.98 µM;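 active means mean inhibition above a 50% cutoff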;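 further: counterscreen of TLR9-MyD88 hits on CMV-driven BLA in CHO-K1 cells; 0% = DMSO alone and 100% = clavulanate blocking BLA; higher means less blue over green ratio so more BLA blockade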
TLR9 CHO cytotox – counter-screen for TLR9-MyD88 inhibitors: cytotoxicity in CHO cells | 680 tested, 39% active | luminescence | inhibition, % at 4.98 µM | shares compounds with TLR9-MyD88 inh; in the data active means inhibition above about 11%
NOD2 RIPK2 conf – confirmation of human NOD2-RIPK2 interaction inhibitors; shares compounds with NOD2-RIPK2 inh; CHO cells, NOD2-RIPK2 BLA complementation, CCF4 FRET; inhibition, % at 4.98 µM; 1,200 tested, 70% active; AID 624370;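 active means mean inhibition across replicates above a set limit taken from the earlier primary screen, cut at about 21% in these data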;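 further: 0% = DMSO-only wells and the high end = clavulanate BLA-blocked wells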
BLA counter-2 – NOD2-RIPK2 counterscreen BLA reporter activity; 1,200 tested, 57% active; CHO BLA reporter, CCF4 FRET ratio; shares compounds with NOD2-RIPK2 inh; inhibition, % at 4.98 µM;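 active means mean inhibition above the low-control mean inhibition plus three low-control SD, cut at about 11% in these data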;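 further: 0% = DMSO only wells and 100% = clavulanate high control wells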
* = called active by the depositor. The full list was thinned out, with hits kept by preference.

`Cc1nc2c(OCCC3CCCCC3)cccn2c1N(C)C(=O)CCC1CCCC1` gave NOD2-RIPK2 inh 2.
CCc1nc2ccc(C(=O)Nc3cccc(OCC(=O)N(C)C)c3)cn2c1N(C)Cc1ccc(OC)cc1 was read as NOD2-RIPK2 inh -1.
CCOC(=O)/C(O)=C(\C#N)c1nc2ccccc2[nH]1 was read as UPR CHOP act 1, CHOP inh 13, TLR9-MyD88 inh 12, TLR4-MyD88 BLA 3, XBP1 UPR activ -1 and NOD2-RIPK2 inh 1.
For CCC(C)Sc1ccc(-c2nc3cnccn3c2NC2CCCCC2)cc1 (configuration not stated) the results were UPR CHOP act 2, TLR9-MyD88 inh 35*, XBP1 UPR activ 8, NOD2-RIPK2 inh 27*, TLR9-MyD88 cf 46*, BLA counter-1 48, TLR9 CHO cytotox 3, NOD2 RIPK2 conf 65* and BLA counter-2 72*.
Cc1ccc(S(=O)(=O)N(C)c2cc(S(=O)(=O)Nc3ccncc3)c(C)cc2C)cc1 was read as UPR CHOP act 0, CHOP inh 28, TLR9-MyD88 inh 29*, TLR4-MyD88 BLA 0, XBP1 UPR activ -2, NOD2-RIPK2 inh 13, TLR9-MyD88 cf 3, BLA counter-1 9 and TLR9 CHO cytotox 0.
`O=C(CSc1nc(O)cc(=O)n1-c1ccccc1)NCc1ccccc1` gave UPR CHOP act -1, CHOP inh 7, TLR9-MyD88 inh 21*, TLR4-MyD88 BLA -10, XBP1 UPR activ -2, NOD2-RIPK2 inh 11, TLR9-MyD88 cf 2, BLA counter-1 3 and TLR9 CHO cytotox -1.
`O=S(=O)(Nc1cccc(-n2cnnn2)c1)c1ccc(F)cc1` gave UPR CHOP act 0, TLR9-MyD88 inh -8, XBP1 UPR activ -1 and NOD2-RIPK2 inh -12.
`CN(C)c1nc(N/N=C/c2c[nH]c3ccccc23)nc(N2CCOCC2)n1` gave UPR CHOP act 4, CHOP inh -30, TLR9-MyD88 inh 1, TLR4-MyD88 BLA -11, XBP1 UPR activ 0 and NOD2-RIPK2 inh -7.
Screening CC(N)C(=O)NC(C(=O)NC(C)C(=O)Nc1cccc2ccccc12)C(C)C (configuration not stated) returned NOD2-RIPK2 inh -4.
CC(=O)Nc1ccc2c(=O)n(-c3ccccc3)sc2c1 was read as TLR9-MyD88 inh 28*, NOD2-RIPK2 inh 31*, TLR9-MyD88 cf 25*, BLA counter-1 3, TLR9 CHO cytotox 92*, NOD2 RIPK2 conf 40* and BLA counter-2 11*.
CCC/C(C#Cc1cc(OC)cc(OC)c1)=C1/c2ccccc2C(=O)N1c1ccccc1 was read as UPR CHOP act -2, TLR9-MyD88 inh -4, XBP1 UPR activ -3 and NOD2-RIPK2 inh 1.
CCS(=O)(=O)c1ncc(Cl)c(C(=O)Nc2ccc(C)cc2)n1 was read as UPR CHOP act 12, TLR9-MyD88 inh 45*, XBP1 UPR activ -10, NOD2-RIPK2 inh 61*, TLR9-MyD88 cf 42*, BLA counter-1 36, TLR9 CHO cytotox 95*, NOD2 RIPK2 conf 65* and BLA counter-2 38*.
`CCCCC[C@H](C)N1C[C@@H](COCc2ccccc2)Oc2cc(N3CCC[C@H]3C(N)=O)ccc2S1(=O)=O` gave NOD2-RIPK2 inh -5.
CCOc1ccc(C2=NNC(c3cccs3)=Nc3ccc(OCC)cc32)cc1 was read as UPR CHOP act 1, CHOP inh 27, TLR4-MyD88 BLA 0 and XBP1 UPR activ -4.
Screening CC(C)C(OC(=O)c1cccs1)C(=O)NCc1ccco1 (configuration not stated) returned UPR CHOP act -2, CHOP inh 35, TLR9-MyD88 inh -1, TLR4-MyD88 BLA -11, XBP1 UPR activ -2 and NOD2-RIPK2 inh 13.
For C=CCn1c(O)c(C2=c3ccccc3=NC2=O)c2ccccc21 the results were UPR CHOP act -11, TLR9-MyD88 inh 21*, XBP1 UPR activ -13, NOD2-RIPK2 inh 77*, TLR9-MyD88 cf 27*, BLA counter-1 -1, TLR9 CHO cytotox 98*, NOD2 RIPK2 conf 80* and BLA counter-2 -1.
`Cn1c(CSCc2ccc(Cl)cc2)nnc1SCC(=O)Nc1nccs1` gave UPR CHOP act -2, CHOP inh 33, TLR9-MyD88 inh 4, TLR4-MyD88 BLA 1, XBP1 UPR activ -1 and NOD2-RIPK2 inh -2.
Screening CCCCNc1c(-c2ccc(OC)c(SC3CCCCC3)c2)nc2cnccn12 returned UPR CHOP act 2, TLR9-MyD88 inh 21*, XBP1 UPR activ 3, NOD2-RIPK2 inh 40*, TLR9-MyD88 cf 16, BLA counter-1 20, TLR9 CHO cytotox 3, NOD2 RIPK2 conf 29* and BLA counter-2 42*.
O=C(NCc1ccco1)c1cccc2c1C(=O)c1ccc(/C=C/c3ccccc3)cc1S2(=O)=O was read as UPR CHOP act 3, TLR9-MyD88 inh 30*, XBP1 UPR activ 7, NOD2-RIPK2 inh 5, TLR9-MyD88 cf 47*, BLA counter-1 52* and TLR9 CHO cytotox 12*.
`COC(=O)CNC(=O)CN1C(=O)N(c2cccc(Cl)c2)C(N(O)C(=O)Nc2cccc(Cl)c2)C1(C)C` (configuration not stated) gave UPR CHOP act 2, CHOP inh 15, TLR9-MyD88 inh 32*, TLR4-MyD88 BLA 7, XBP1 UPR activ -5, NOD2-RIPK2 inh 26*, TLR9-MyD88 cf 8, BLA counter-1 8, TLR9 CHO cytotox 2, NOD2 RIPK2 conf 14 and BLA counter-2 23*.
For O=c1c2cc(F)ccc2sn1-c1ccccc1 the results were UPR CHOP act 10, TLR9-MyD88 inh 40*, XBP1 UPR activ -5, NOD2-RIPK2 inh 48*, TLR9-MyD88 cf 36*, BLA counter-1 -2, TLR9 CHO cytotox 97*, NOD2 RIPK2 conf 50* and BLA counter-2 12*.
